Bioassay records as filed in PubChem.
Rows were chosen to be rich in hits. Some 2.9% of all compounds tested hit in one or more screens of this group.
RBBP9 inhibitor = human RBBP9 inhibitors, primary screen, biochemical, fluorescence polarization, FP-Rh probe, HTS | inhibition, % at 7.94 µM | Serine hydrolase RBBP9 (Homo sapiens), O75884 | recombinant RBBP9 | 0.2% of 220,000 active | AID 1515, 2009;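 active means inhibition above the campaign mean of all tested compounds plus 3 SD, cut at about 14% in these data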;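 further: plate controls were DMSO wells with RBBP9 for no effect and wells lacking RBBP9 protein for full effect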
Target sequence (O75884 whole entry, looked up): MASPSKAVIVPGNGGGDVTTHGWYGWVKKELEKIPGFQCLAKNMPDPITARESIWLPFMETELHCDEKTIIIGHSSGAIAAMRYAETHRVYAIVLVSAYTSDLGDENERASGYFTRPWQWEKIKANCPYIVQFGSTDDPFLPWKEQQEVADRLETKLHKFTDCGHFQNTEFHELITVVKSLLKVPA
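Test system – recombinant human RBBP9 · Input – RBBP9 2.5 µM in dispensing solution, pre-mixing · Medium – Tris buffer pH 8.0, NaCl, Pluronic · Schedule – preincubation 30 min plus labeling 45 min at 25 °C · Measured by – fluorescence polarization · Measure – % inhibition · Controls – DMSO and no-protein wells · Replicates – one well per compound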
PfM18AAP inh-1 = PfM18AAP inhibitors, malaria aminopeptidase, primary screen, biochemical, QFRET, recombinant enzyme; M18 aspartyl aminopeptidase (Plasmodium falciparum 3D7); inhibition, % at 7.35 µM; H-Glu-NHMec fluorogenic cleavage; 1.2% of 290,000 active;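 active means inhibition above the campaign mean inhibition over all tested compounds plus 3 SD, cut at about 28% in these data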;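 further: 0% = plate median of test compound wells and 100% = 2 mM ZnCl2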
Runt-SMMHC FRET = inhibitors of RUNX1 Runt–CBFb-SMMHC binding, primary screen, biochemical, FRET, Cerulean-Runt, Venus-CBFb-SMMHC, uHTS; 0.74% of 220,000 active; inhibition, % at 20 µM; AID 1434, 2008; Cerulean-Runt/Venus-CBFb-SMMHC FRET ratio 530/480, 1 h; Runt-related transcription factor 1 (Homo sapiens) + Core-binding factor subunit beta …;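 active means mean inhibition across duplicate retests at 20 µM reaching about 50%, limit read from the data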;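 further: 0% = DMSO wells and 100% = wells with excess untagged CBFb-SMMHC; inhibitors lower the FRET ratio by blocking Runt binding to CBFb-SMMHC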
RanGTP-Imp inh = inhibitors of RanGTP-importin-beta interaction, primary screen, biochemical, FRET, CFP-Ran, YFP-importin-beta, homogeneous. Ran GTPase (GTP-bound) - importin-beta complex. cell-free CFP-Ran/YFP-importin-beta FRET ratio. AID 2216, 2009. inhibition, % (concentration not given with the values). 1.1% of 300,000 active;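 active means more than half of the replicate wells show a fall in the fluorescence ratio signal beyond about 16%, limit read from the data, passing the limit was not always enough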;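 further: 0% = DMSO wells and 100% = Ran loaded with GDP instead of GTP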
Hck Nef HTS = inhibitors of Nef-activated human Hck kinase, primary screen, biochemical, Z-Lyte FRET, 384-well, Hck-YEEI | Tyrosine-protein kinase HCK (Homo sapiens), P08631 | Recombinant Hck-YEEI plus Nef, Z-Lyte FRET kinase assay | inhibition, % at 20 µM | 0.68% of 220,000 active | AID 463187, 2010;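 active means Hck-Nef kinase inhibition above about 50%, limit read from the data; inactive means inhibition below that limit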;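 further: 0% = DMSO with Hck plus Nef and 100% = Hck alone without Nef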
Target sequence (P08631 whole entry, looked up): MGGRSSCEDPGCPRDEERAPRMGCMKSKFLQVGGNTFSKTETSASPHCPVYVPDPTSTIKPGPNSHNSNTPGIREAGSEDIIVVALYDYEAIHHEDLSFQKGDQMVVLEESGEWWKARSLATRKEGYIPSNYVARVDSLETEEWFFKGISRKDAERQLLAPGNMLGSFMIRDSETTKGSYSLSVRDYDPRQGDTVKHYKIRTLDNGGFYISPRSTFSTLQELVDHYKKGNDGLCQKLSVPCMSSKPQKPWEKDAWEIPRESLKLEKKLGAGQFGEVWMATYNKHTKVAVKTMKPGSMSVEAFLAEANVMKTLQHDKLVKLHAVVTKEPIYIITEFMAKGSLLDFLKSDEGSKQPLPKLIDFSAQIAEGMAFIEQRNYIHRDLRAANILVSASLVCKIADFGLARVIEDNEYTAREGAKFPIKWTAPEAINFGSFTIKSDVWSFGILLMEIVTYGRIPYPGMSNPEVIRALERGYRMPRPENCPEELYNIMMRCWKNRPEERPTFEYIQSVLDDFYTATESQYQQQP
Runt-CBFb FRET = inhibitors of RUNX1 Runt–CBFb binding, primary screen, biochemical, FRET, Cerulean-Runt, Venus-CBFb, uHTS; Cerulean-Runt/Venus-CBFb FRET ratio 530/480, 1 h; AID 1496, 2009; 0.46% of 220,000 active; Runt-related transcription factor 1 (Homo sapiens) + Core-binding factor subunit beta …; inhibition, % at 20 µM;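 active means inhibition over about 50% at 20 µM in the single-dose screen, limit read from the data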;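 further: 0% = DMSO wells and 100% = excess unlabeled CBFb competitor control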
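System: Cerulean-labeled Runt domain protein | Quantity: 100 nM of each labeled protein | Schedule: 1 h compound exposure, room temperature | Detection: Fluorescence energy transfer, 422 nm excitation, 530/480 nm emission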
PfM18AAP inh-2 = PfM18AAP inhibitors, malaria aminopeptidase, confirmation, biochemical, QFRET, recombinant enzyme, triplicate. shares compounds with PfM18AAP inh-1. H-Glu-NHMec fluorogenic cleavage. inhibition, % at 7.35 µM. 28% of 2,400 active;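 active means mean inhibition over replicate wells above the hit cutoff set for the earlier primary screen, cut at about 29% in these data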;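 further: 0% = median of test compound wells and 100% = 2 mM ZnCl2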
CTSL1 counter = cathepsin L1 inhibitors, retest, confirmation, counter-screen for PFM18AAP inhibitor project, biochemical, QFRET, triplicate. shares compounds with PfM18AAP inh-1. purified cathepsin L1, Z-Leu-Arg-MCA fluorescence. inhibition, % at 5.96 µM. 2,400 tested, under 10 active;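 active means average inhibition across replicates above the hit cutoff set in the earlier primary screen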;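 further: 0% = median of test compound wells and 100% = Z-Phe-Ala-diazomethylketone 1 µM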
* marks the source's active call; other numbers are inactive results; x = no result shown.

SMILES	RBBP9 inhibitor	PfM18AAP inh-1	Runt-SMMHC FRET	RanGTP-Imp inh	Hck Nef HTS	Runt-CBFb FRET	PfM18AAP inh-2	CTSL1 counter
CC(C)CCN(C(=O)Cc1ccc(Cl)c(Cl)c1)c1c(N)n(Cc2ccccc2)c(=O)[nH]c1=O	1	1	-3	-2	13	-2	x	x
COc1ccc(C2C=C(C)Nc3ncnn32)cc1 (stereo unspecified)	x	x	x	0	x	x	x	x
Cc1ccc(S(=O)(=O)Nn2cnnc2)cc1	0	65*	-5	5	-2	1	56*	-2
Cc1ccc(-c2c[n+](Cc3ccc(Cl)cc3)c3n2CCC3)cc1	-6	-8	-1	2	14	1	x	x
COc1cc2ncnc(NCc3ccccc3C)c2cc1OC	-8	1	2	-4	25	-2	x	x
COc1ccc(N2CCN(C(=O)CCC(=O)N3CCOc4ccc(Cl)cc43)CC2)cc1	x	9	x	4	x	x	x	x
Oc1cccc2ccc(N3CCOCC3)nc12	x	1	x	-1	x	x	x	x
CC(C)NCC(O)c1ccc(O)c(O)c1 (stereo unspecified)	x	66*	x	6	x	x	51*	-4
Cc1ccc(C(=O)NCC(=O)NCC(=O)OCC(=O)c2ccc([N+](=O)[O-])cc2)cc1	0	33*	4	1	0	9	1	1
CCc1ccc(CN2CCCC(CNC(=O)c3cccc(OC)c3OC)C2)cc1 (stereo unspecified)	x	1	x	3	x	x	x	x
CCOC(=O)Cc1csc(NC(=O)Nc2ccc(OC(F)(F)F)cc2)n1	6	-3	1	8	3	-3	x	x
CCn1cc(C(=O)NCCCOC)c(=O)c2cc(S(=O)(=O)N3CCCC3)ccc21	x	1	x	0	x	x	x	x
CC(=O)Nc1ccc(-c2csc(Nc3ccccn3)n2)cc1	2	-1	-4	3	13	0	x	x
NC(=O)c1sc2nc3c(c(-c4ccco4)c2c1N)CCC3	-4	33*	6	2	-11	16	-27	-5
NS(=O)(=O)c1ccc(NNC(=O)c2sccc2Cl)cc1	-6	52*	0	-1	-14	5	28	-8
O=C1/C(=C\c2ccco2)SC(=S)N1Cc1ccccc1	-6	8	-12	-3	0	4	x	x
CCOC(=O)c1sc2nc(N3CCOCC3)c3c(c2c1N)CCC3	-4	10	-5	2	3	-8	x	x
Cc1ccccc1CN1CCN(Cc2ccc3cccc(F)c3n2)CC1CCO (stereo unspecified)	x	1	x	1	x	x	x	x
COc1ccc(/C=N/n2cnn(Cc3ccccc3Cl)c2=S)cc1	2	34*	-2	-1	21	2	-50	-3
COc1ccccc1NC(=O)C(C)OC(=O)c1nc2nc(C)cc(C)n2n1 (stereo unspecified)	x	x	x	-4	x	x	x	x
CCOc1cc(/C=C2\CN(C)C/C(=C\c3ccc(O)c(OCC)c3)C2=O)ccc1O	x	44*	x	-5	x	x	10	7
O=c1c2ccccc2nc(COc2ccccc2)n1/N=C/c1ccc(O)c(O)c1	-6	53*	-4	2	21	2	25	6
CCOC(=O)c1nc(NNC(C)=O)sc1C	-8	37*	3	4	-9	0	-3	-2
Oc1ccc(/C=N/Nc2cccc(Cl)n2)c(O)c1	x	58*	x	3	x	x	57*	7
c1ccc2c(c1)Nc1nccnc1S2	-7	36*	47	x	22	50	4	-7
SMILES	RBBP9 inhibitor	PfM18AAP inh-1	Runt-SMMHC FRET	RanGTP-Imp inh	Hck Nef HTS	Runt-CBFb FRET	PfM18AAP inh-2	CTSL1 counter
O=C(Nc1cc(N2CCOCC2)ncn1)NC1(C(F)(F)F)Oc2ccccc2O1	-8	76*	0	0	5	3	66*	1
Cc1cccc(C(=O)n2cnnc2N)c1	-13	45*	-2	-3	-89	-1	56*	-1
Cc1oc2cc3oc(=O)c(CCC(=O)NC4CC4)c(C)c3cc2c1C	x	0	x	1	x	x	x	x
CCOC(=O)C1=C(CSc2nc(-c3ccncc3)ccc2C#N)OC(N)=C(C#N)C1c1ccc(OC)cc1 (stereo unspecified)	-12	34*	-12	-116	-17	21	-7	4
COc1cc(OC)c2c(c1)O/C(=C\c1ccccc1)C2=O	x	x	x	-3	x	x	x	x
COC(=O)c1c(N)sc(C(=O)NCCc2ccccc2)c1C	x	40*	x	1	x	x	-11	-5
CC(=O)c1c(C(C)=O)c(C)n(-c2ccc(N)c(C)c2)c1C	6	32*	0	4	4	26	-40	0
O=C(NNS(=O)(=O)c1ccc([N+](=O)[O-])cc1)c1ccc([N+](=O)[O-])cc1	x	35*	x	-1	x	x	15	-7
COc1cccc(/C=N/NC(=O)C(=O)N2CCCC2)c1O	-8	9	-2	-2	-1	5	x	x
CCc1ccc(NC(=S)Nn2cnnc2)cc1	-9	76*	-1	2	9	3	64*	1
O=C(NCc1cccnc1)NC1(C(F)(F)F)Oc2ccccc2O1	-3	55*	1	-2	1	-2	-2	4
O=C(CSc1ncn[nH]1)Nc1ccc(Cl)c(S(=O)(=O)N2CCOCC2)c1	-5	57*	3	-1	-10	-1	52*	0
O=C1CC(c2ccccc2)=NN1c1nc(-c2ccccc2)cs1	-1	33*	-3	-2	20	-2	-29	2
CCc1ccc(CC(=S)N2CCOCC2)cc1	-6	-10	2	1	13	0	x	x
COCCCNC(=O)c1c(N)n(-c2ccc3c(c2)OCO3)c2nc3ccccc3nc12	-2	3	9	5	12	1	x	x
Cc1nnc(-c2ccc(Oc3ccc(Br)cc3)c([N+](=O)[O-])c2)o1	4	33*	1	2	4	-4	-55	-1
CC(=O)Nn1cnc2c(c1=O)C1(CCCC1)Cc1ccccc1-2	-2	1	3	x	-12	0	x	x
